Data published in article PMC10422108 (Journal of Pharmaceutical Analysis, 2023).

What was measured:
Lewis lung cancer (LLC) = test: Antitumor activity in Lewis lung cancer; type: in vivo, C57BL/6J male mice; conditions: LLC mice; PTX 25 mg/kg; PTX-R 14.4, 28.8, 57.6 mg/kg; 11 day; versus control
[1] = tested on: CTL1, OCT1 and OCT2 in LLC cells; test: PTX-R uptake assay with transporter inhibitors; type: cell-based, mouse; conditions: 100 μmol/L HC-3, 60 μmol/L quinidine or 60 μmol/L cimetidine, 10 min
Procedure, shortened: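 LLC cells seeded at 2 × 10^5 cells/mL, grown 48 h, PBS-washed. Preincubated 20 min with inhibitor or PBS, then 4.5 μmol/L test compound ± inhibitor for 10 min. Stopped by three cold PBS washes; lysed 30 min in cold MeOH/0.1% FA containing 100 ng/mL docetaxel internal standard. Extract dried, reconstituted in ACN:H2O 1:9, quantified by LC-MS/MS (MRM).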

indices of the spleen and thymus (Lewis lung cancer (LLC)): notably reduced
SMILES: CC(=O)O[C@H]1C(=O)[C@@]2(C)[C@H]([C@H](OC(=O)c3ccccc3)[C@]3(O)C[C@H](OC(=O)[C@H](O)[C@@H](NC(=O)c4ccccc4)c4ccccc4)C(C)=C1C3(C)C)[C@]1(OC(C)=O)CO[C@@H]1C[C@@H]2O [PTX, paclitaxel]
cellular uptake in presence of transporter inhibitors [1]: no influence on PTX transport
